{
  "source": "paper PMC4878412",
  "about": "(Cancer chemotherapy and pharmacology, 2015)",
  "key": {"[1]": {"settings": "ref [1]; cited from earlier work"}, "[2]": {"settings": "free RK-33; no method in this paper, no reference given; cited from earlier work"}, "[3]": {"test_system": "DDX3", "settings": "ref [1]; cited from earlier work"}, "[4]": {"settings": "ref [1]; cited from earlier work", "remark": "listed apart in the source"}, "[5]": {"test": "In vivo retention of RK-33 in plasma, liver and lungs 48 h after administration", "settings": "mice, 48 h after intraperitoneal injection of 0.80 mg free RK-33", "procedure,_shortened": "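Female athymic NCr-nu/nu mice (4–5 weeks, three animals) got free test compound 0.8 mg i.p. and were killed at 48 h. Blood was drawn intracardially into heparin tubes and spun at 8000 rpm for 5 min. Liver and lungs were weighed and homogenised in 3 volumes cold PBS. Plasma or homogenate (0.1 mL) was extracted with 1 mL chloroform/isopropanol (1:1), shaken 3 min and centrifuged.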"}},
  "data": [
    {"substance": "RK-33", "values": [
      {"measurement": "Toxicity in mice (in words)", "setting": "[1]", "value": "little or no toxicity"},
      {"measurement": "Systemic half-life (t½)", "setting": "[2]", "value": 7.3, "unit": "h"},
      {"measurement": "Inhibition of DDX3 (in words)", "setting": "[3]", "value": "effectively inhibits"},
      {"measurement": "Cell cycle effect (in words)", "setting": "[4]", "value": "induce G1 arrest"},
      {"measurement": "RK-33 in liver", "setting": "[5]", "value": "< 1", "unit": "µg/mL"},
      {"measurement": "RK-33 in lungs", "setting": "[5]", "value": "< 1", "unit": "µg/mL"},
      {"measurement": "RK-33 in plasma", "setting": "[5]", "value": "< 1", "unit": "µg/mL"}
    ]}
  ]
}
